Hits are enriched below; roughly 2.3% of the tested compounds scored in any of these assays.
TRPC6 inhibitor – mouse TRPC6 channel inhibitors, primary screen, cell-based, HEK293, membrane potential dye; ACh-evoked depolarization; hits give low values; AID 2553, 2010; 1.1% of 310,000 active; B-score at 10 µM; Short transient receptor potential channel 6 (Mus musculus), Q61143;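 active = B-score under library mean minus 3 SD, initial fluorescence not abnormally high, positive integrated signal ratio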;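 also: B-score derived from integrated fluorescence ratio over the kinetic read; more negative B-score means stronger inhibition of depolarization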
TRPC4 block – inhibitors of mouse TRPC4 channel, primary screen, Fluo4 calcium, HEK293 TRPC4beta/mu-opioid cells. DAMGO-evoked Fluo4 calcium flux; hits give low values. B-score at 10 µM. 0.39% of 300,000 active;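 active = B-score over 3 SD under the library average, no early fluorescence shift, positive overall ratio signal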
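Assay system – HEK293 line stably carrying TRPC4beta and mu-opioid receptor · Doses – single dose · Detection – Fluo4 calcium-dye fluorescence, kinetic read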
TRPC4 potent – positive allosteric modulators of TRPC4, primary screen, cell-based, mouse TRPC4beta, HEK293 mu-opioid, Fluo-4 calcium; DAMGO EC20, Fluo-4 Ca2+ flux; hits give high values; AID 2227, 2009; B-score at 10 µM; Short transient receptor potential channel 4 (Mus musculus), Q9QUQ5; 0.42% of 310,000 active;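 active = B-score of calcium response area above 5 SD of library B-scores, with initial fluorescence ratio within 5 SD of library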
TRPC6 act – mouse TRPC6 channel activators, primary screen, cell-based, HEK293, membrane potential dye. Short transient receptor potential channel 6 (Mus musculus), Q61143. HEK293-TRPC6 membrane potential dye fluorescence; hits give high values. B-score at 10 µM. 0.13% of 310,000 active;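 active = B-score of the integrated fluorescence ratio above library mean plus 3 SD, and starting fluorescence ratio within library mean plus 5 SD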;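 also: higher score means more depolarization so channel activation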
TRPC4 agonist – activators of mouse TRPC4 channel, primary screen, Fluo4 calcium, HEK293 TRPC4beta/mu-opioid cells; Short transient receptor potential channel 4 (Mus musculus), Q9QUQ5; Fluo4 calcium fluorescence; hits give high values; B-score at 10 µM; 0.49% of 310,000 active; AID 2237, 2010;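 active = B-score above 5 SD of library B-scores, and initial fluorescence ratio not above library mean plus 5 SD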;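 also: positive B-score marks a calcium rise read as TRPC4 activation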
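System – HEK293 cells stably co-expressing mouse TRPC4beta and mu-opioid receptor · Signal – Fluo4 calcium-sensitive dye fluorescence, kinetic, 1 Hz baseline · Benchmarks – buffer (low) and maximal DAMGO (high) · Read-out – B score of integrated fluorescence ratio per well · Incubation – dye loading 45 min room temperature, 110 s kinetic read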
Numbers stand for hits; - = inactive.

SMILES	TRPC6 inhibitor	TRPC4 block	TRPC4 potent	TRPC6 act	TRPC4 agonist
Cc1ccc(-c2nnn(CC(=O)N(CCO)C(C(=O)NC3CCCC3)c3ccc(F)cc3)n2)o1 (centres undefined)	-	-	-	-	-
O=C(O)Cn1nnnc1SCC(=O)Nc1ccc(F)cc1F	-	-	-	-	-
COC(=O)CSc1nc2ccccn2c(=O)c1C=O	-	-6	-	-	-
OC(CNCCC(c1ccccc1)c1ccccc1)COc1ccccc1 (centres undefined)	-	-	-	-	-
CC(=O)c1c(C)n(-c2ccccc2)c2ccc(OCC(O)CN3CCOCC3)cc12 (centres undefined)	-	-	-	-	-
CC(C)C(=O)Nc1c2c(nn1-c1ccc(F)cc1)CSC2	-	-	-	-	-
COc1ccc(-c2nn(-c3ccccc3)cc2CNCc2cccnc2)c(F)c1	-	-	-	-	103
O=C1CC(NS(=O)(=O)c2cccs2)CN1c1ccc(Cl)cc1 (centres undefined)	-	-	-	-	-
CCOC(=O)c1cnc2c(cnn2C)c1NCCCN(C)C	-	-	-	-	-
COc1ccc(-n2nnc3c(SC(C(C)=O)C(=O)N(C)C)ncnc32)cc1 (centres undefined)	-	-	-	-	-
CCn1c(N2CCN(S(=O)(=O)CC)CC2)nc2ccccc21	-	-	-	-	126
Cc1ccc2cc(C(c3nnnn3C3CCCC3)N3CCOCC3)c(=O)[nH]c2c1C (centres undefined)	-	-	-	-	-
Cc1nc(S/C(=C/c2ccc(-c3cc(Cl)ccc3C)o2)C(=O)O)n[nH]1	-	-6	-	-	-
CCOc1cc(C2C3=C(CC(C)(C)CC3=O)N(C)C3=C2C(=O)CC(C)(C)C3)ccc1O	-	-	-	-	-
CCOC(=O)C1(CCOc2ccccc2)CCN(Cc2cccs2)CC1	-	-5	-	-	-
CCN(CC(=O)NC1CCCC1)S(=O)(=O)c1ccc(F)cc1	-	-	-	-	-
Cc1ccc(C)c(-n2cc(CNCCCn3cccn3)c(-c3ccccc3)n2)c1	-	-	-	-	205
CCOC(=O)c1cn(Cc2ccccc2)c2cc(C)nn2c1=O	-	-	-	-	-
CCCCNc1c(-c2ccc(SC(C)CC)c(OC)c2)nc2ccc(C)cn12 (centres undefined)	-	-6	-	-	-
COc1ccc(C)cc1NC(=O)CCS(=O)(=O)c1ccc2c(c1)oc(=O)n2C	-	-	-	-	-
CCn1c(N2CCN(S(=O)(=O)c3ccc(Cl)cc3)CC2)nc2ccccc21	-	-	-	-	-
COc1cc(/C=C2\SC(N3CCC(C)CC3)=NC2=O)ccc1O	-	-6	-	-	-
CCOc1cc(/C=N/N=C/c2ccc(O)c(OCC)c2)ccc1O	-	-	-	-	-
COc1cccc(C(c2nnnn2C(C)(C)C)N2CCN(C3CCCCC3)CC2)c1OC (centres undefined)	-	-6	-	-	-
CCCCn1c(N)c(N(CCOC)C(=O)CCCc2nc3ccccc3c(=O)[nH]2)c(=O)[nH]c1=O	-	-	-	-	-
SMILES	TRPC6 inhibitor	TRPC4 block	TRPC4 potent	TRPC6 act	TRPC4 agonist
Cc1ccc(S(=O)(=O)NC(=O)c2ccc(-c3ccc(-c4ccccc4)cc3)o2)c(C)c1	-	-	-	-	-
CN(C)C1(CNC(=O)CC(NC(=O)c2ccccc2Cl)c2ccccc2)CCCCC1 (centres undefined)	-	-7	-	-	44
CSCC[C@H](N)C(=O)N1CCC(C(=O)N[C@H](C)C(=O)Nc2ccc(C(C)C)cc2)CC1	-	-	-	-	-
O=C(COC(=O)c1cccc([N+](=O)[O-])c1)c1ccc2c(c1)OCO2	-	-7	-	-	-
O=C(CN1CCN(c2cccc(Cl)c2)CC1)NC1CCCc2ccccc21 (centres undefined)	-	-	-	-	-
COc1cc2c(cc1OC)C1(NCC2)C(=O)Nc2ccccc21 (centres undefined)	-	-	-	-	-
NC1=NC2(CCN(Cc3ccccc3)CC2)n2c(nc3ccccc32)N1	-	-	-	-	87
O=C(NCCCN1CCCCCC1)C1CCCN(S(=O)(=O)c2cccc3nsnc23)C1 (centres undefined)	-	-	-	-	-
NS(=O)(=O)c1cccc(NC(=O)CC(NC(=O)c2ccccc2Cl)c2ccccc2)c1 (centres undefined)	-	-	-	-	-
CCC(=O)Nc1nc2ccccc2n1CCN(CC)CC	-	-	11	-	-
COc1ccc(C(=O)OC2CCCCC2CN(C)C)cc1 (centres undefined)	-	-	-	-	-
CN(C)C(CNC(=O)c1cc(Br)ccc1Cl)c1ccco1 (centres undefined)	-	-	-	-	-
C/C(=N\NC(=O)c1ccc2ccccc2c1)c1cccs1	-	-	-	-	-
C=CCNC(=S)N1CCN(C2CCCCC2)CC1	-	-	32	-	-
O=C(c1ccsc1)N1CCCC(N2CCOCC2)C1 (centres undefined)	-	-	-	-	-
N#Cc1c(-c2ccccc2)nc(SCC(=O)NC2CCCCC2)[nH]c1=O	-	-	-	-	-
Cc1ccc(C(=O)OC2OC(=O)C(Cl)=C2N2CCOCC2)cc1 (centres undefined)	-	-	-	-	-
Cc1oc(-c2ccccc2F)nc1CS(=O)(=O)CC(=O)NCCCN1CC(C)CC(C)C1 (centres undefined)	-	-	-	-	57
C=CCN(c1ccccc1)S(=O)(=O)c1cccc(C(=O)N2CCCC2)c1	-	-	-	-	-
CCOC(=O)C1(CCc2ccccc2)CCN(Cc2ccn[nH]2)CC1	-	-6	-	-	-
Cc1ccc(CNC(=O)C2CCCN(Cc3cnn(-c4ccccc4)c3-n3cccc3)C2)cc1 (centres undefined)	-	-	-	-	95
COc1ccc(C2NCCc3c2[nH]c2ccccc32)cc1CN1CCc2cc(OC)c(OC)cc2C1C (centres undefined)	-	-8	-	-	47
CN(Cc1ccccc1)CC1CCCN(CCc2ccccc2F)C1 (centres undefined)	-	-	-	-	-
Cc1ccc(S(=O)(=O)NNC(=O)c2ccoc2C)cc1	-	-	-	-	-
Cc1oc(-c2ccc(Cl)cc2)nc1CS(=O)CC(=O)NCCCN(C)C1CCCCC1 (centres undefined)	-	-	16	-	-
Cc1nc(Cl)c(Cl)n1CCOc1ccccc1	-	-8	-	-	-
Cc1ccc(C2c3c(C)nn(-c4ccc([N+](=O)[O-])cc4)c3N=C3C(=O)Nc4ccccc4N32)cc1 (centres undefined)	-5.28	-	-	-	-
Cc1ccc(OCC(=O)NCCNC(=O)c2ccncc2)cc1	-	-	-	-	-

From PubChem BioAssay
